Data taken from ChEMBL document CHEMBL4251738, “A BODIPY-Tagged Phosphono Peptide as Activity-Based Probe for Human Leukocyte Elastase” (ACS Med Chem Lett, 2018).
The source made the active and inactive calls. No cut-off for these calls is given here.

Tests used:
[1] = target: T1, Pancreatic elastase (Sus scrofa) (UniProt P08419+P00772); experiment: Inhibition of porcine pancreatic elastase assessed as product formation at 1 uM using MeO-Suc-Ala-Ala-Pro-Val-pNA as substrate incubated over 60 mins by spectrophotometric method; format: protein assay
Procedure, shortened: (§1)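 Single-point test at 1 μM inhibitor, run in duplicate. Product formation was followed over 60 min. More than 90% product formation after 60 min was scored as no inhibition.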

[2] = target: T2, Neutrophil elastase (Homo sapiens) (UniProt P08246); experiment: Irreversible inhibition of human leukocyte elastase assessed as ratio of Kinact to Ki using MeO-Suc-Ala-Ala-Pro-Val-pNA as substrate incubated over 60 mins by spectrophotometric method
T2 sequence (whole entry): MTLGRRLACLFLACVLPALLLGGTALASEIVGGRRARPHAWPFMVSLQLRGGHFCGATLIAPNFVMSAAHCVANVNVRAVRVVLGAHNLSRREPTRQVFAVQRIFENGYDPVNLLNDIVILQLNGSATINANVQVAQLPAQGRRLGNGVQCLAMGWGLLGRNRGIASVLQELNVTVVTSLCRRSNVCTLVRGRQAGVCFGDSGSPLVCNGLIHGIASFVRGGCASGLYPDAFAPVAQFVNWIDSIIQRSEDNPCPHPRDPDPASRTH
Procedure, shortened: (§2)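 From substrate-consumption progress curves, kobs values (means of duplicates) were plotted against inhibitor concentration. kinac/Ki was derived by linear regression as kinac/Ki = kobs/[I](1 + [S]/Km) + d, where d is an offset. SEM is from that regression.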

[3] = target: Prothrombin (Homo sapiens) (UniProt P00734); experiment: Inhibition of human thrombin assessed as product formation at 1 uM using Z-Gly-Gly-Arg-AMC as substrate incubated over 60 mins by fluorimetric method; procedure, shortened: as §1
[4] = target: T2, Neutrophil elastase (Homo sapiens); experiment: Irreversible inhibition of human leukocyte elastase assessed as ratio of Kinact to Ki using MeO-Suc-Ala-Ala-Pro-Val-pNA as substrate by spectrophotometric method; settings: TDE = time-dependent effect; procedure, shortened: as §2
Bos taurus [5] = species: Bos taurus; experiment: Inhibition of bovine trypsin assessed as product formation at 1 uM using Suc-Ala-Ala-Pro-Arg-pNA as substrate incubated over 60 mins by spectrophotometric method; procedure, shortened: as §1
[6] = target: Procathepsin L (Homo sapiens) (UniProt P07711); experiment: Inhibition of human cathepsin L assessed as product formation at 1 uM using Z-Phe-Arg-pNA as substrate incubated over 60 mins by spectrophotometric method; procedure, shortened: as §1
Sequence of Procathepsin L (Homo sapiens) (P07711 114-333 limits assumed): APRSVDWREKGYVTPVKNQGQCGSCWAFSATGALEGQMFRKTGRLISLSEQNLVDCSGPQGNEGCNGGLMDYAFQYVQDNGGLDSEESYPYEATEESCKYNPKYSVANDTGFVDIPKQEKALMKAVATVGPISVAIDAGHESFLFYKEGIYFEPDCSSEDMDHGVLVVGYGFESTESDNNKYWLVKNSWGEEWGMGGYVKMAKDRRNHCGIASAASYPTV

[7] = target: Cathepsin B (Homo sapiens) (UniProt P07858); experiment: Inhibition of human cathepsin B assessed as product formation at 1 uM using Z-Arg-Arg-pNA as substrate incubated over 60 mins by spectrophotometric method; procedure, shortened: as §1
[8] = target: Coagulation factor X (Bos taurus) (UniProt P00743); experiment: Inhibition of bovine factor 10a assessed as product formation at 1 uM using Boc-Ile-Glu-Gly-Arg-AMC as substrate incubated over 60 mins by fluorimetric method; procedure, shortened: as §1
Sequence of Coagulation factor X (Bos taurus) (P00743 41-180 limits assumed): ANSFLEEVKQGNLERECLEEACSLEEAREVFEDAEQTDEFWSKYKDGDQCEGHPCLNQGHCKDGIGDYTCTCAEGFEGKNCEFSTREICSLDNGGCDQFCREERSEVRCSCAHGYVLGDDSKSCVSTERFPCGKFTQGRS
Sequence of Coagulation factor X (Bos taurus) (P00743 234-492 limits assumed): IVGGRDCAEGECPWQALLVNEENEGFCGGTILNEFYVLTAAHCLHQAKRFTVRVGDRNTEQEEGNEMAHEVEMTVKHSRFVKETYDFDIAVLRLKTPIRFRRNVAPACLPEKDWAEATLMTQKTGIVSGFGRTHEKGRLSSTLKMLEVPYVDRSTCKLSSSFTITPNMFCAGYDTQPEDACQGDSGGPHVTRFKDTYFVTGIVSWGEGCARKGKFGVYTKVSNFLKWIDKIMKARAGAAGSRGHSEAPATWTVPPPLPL

Bos taurus [9] = species: Bos taurus; experiment: Inhibition of bovine chymotrypsin assessed as product formation at 1 uM using Suc-Ala-Ala-Pro-Phe-pNA as substrate incubated over 60 mins by spectrophotometric method; procedure, shortened: as §1
[10] = target: T1, Pancreatic elastase (Sus scrofa); experiment: Inhibition of porcine pancreatic elastase assessed as ratio of Kinact to Ki using MeO-Suc-Ala-Ala-Pro-Val-pNA as substrate incubated over 60 mins by spectrophotometric method; format: protein assay; procedure, shortened: as §2
[11] = target: T2, Neutrophil elastase (Homo sapiens); experiment: Irreversible inhibition of human leukocyte elastase at 20 nM using MeO-Suc-Ala-Ala-Pro-Val-pNA as substrate incubated for 30 mins followed by substrate addition
[12] = target: T2, Neutrophil elastase (Homo sapiens); experiment: Binding affinity to human leukocyte elastase at 2.5 uM incubated for 20 mins followed by HEK cell lysate addition by in gel fluorescence detection based SDS-PAGE analysis
Procedure, shortened: (§3)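 HLE (600 ng) was incubated with 2.5 μM probe for 20 min. HEK cell lysate (9 μg) was added either before or after that incubation. Lysate alone and HLE alone were run as reference lanes. Samples went on SDS-PAGE, read by in-gel fluorescence and then by Coomassie staining.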

[13] = target: T2, Neutrophil elastase (Homo sapiens); experiment: Binding affinity to human leukocyte elastase at 160 ng after 20 mins by in gel fluorescence detection based SDS-PAGE analysis
Procedure, shortened: (§4)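 Varying amounts of HLE were incubated with 2.5 μM fluorescent probe and then run on SDS-PAGE. Labeled HLE was read by in-gel fluorescence as bands at about 29 kDa. The same gel was then stained with Coomassie.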

[14] = target: T2, Neutrophil elastase (Homo sapiens); experiment: Inhibition of human leukocyte elastase at 2.5 uM preincubated with sivelestat for 5 mins followed by compound addition measured after 20 mins in presence of sivelestat by Coomassie brilliant blue G-250 staining based assay
Procedure, shortened: (§5)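 It was then incubated with 2.5 μM probe. Samples were resolved by SDS-PAGE, read by in-gel fluorescence and then by Coomassie staining.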

[15] = target: T2, Neutrophil elastase (Homo sapiens); experiment: Binding affinity to human leukocyte elastase at 2.5 uM after 20 mins by in gel fluorescence detection based SDS-PAGE analysis; procedure, shortened: as §4
Bos taurus [16] = species: Bos taurus; experiment: Inhibition of bovine chymotrypsin assessed as ratio of Kinact to Ki using Suc-Ala-Ala-Pro-Phe-pNA as substrate incubated over 60 mins by spectrophotometric method; procedure, shortened: as §2
[17] = target: T2, Neutrophil elastase (Homo sapiens); experiment: Binding affinity to human leukocyte elastase at 2.5 uM after 20 mins by Coomassie brilliant blue G-250 staining based assay; procedure, shortened: as §4
[18] = target: T2, Neutrophil elastase (Homo sapiens); experiment: Binding affinity to human leukocyte elastase at 2.5 uM incubated for 20 mins post HEK cell lysate addition by in gel fluorescence detection based SDS-PAGE analysis; procedure, shortened: as §3
[19] = target: T2, Neutrophil elastase (Homo sapiens); experiment: Binding affinity to human leukocyte elastase at 2.5 uM incubated for 20 mins followed by HEK cell lysate addition by Coomassie brilliant blue G-250 staining based assay; procedure, shortened: as §3
[20] = target: T2, Neutrophil elastase (Homo sapiens); experiment: Inhibition of human leukocyte elastase at 2.5 uM preincubated with sivelestat for 5 mins followed by compound addition measured after 20 mins in presence of sivelestat by in gel fluorescence detection based SDS-PAGE analysis; procedure, shortened: as §5
[21] = target: T2, Neutrophil elastase (Homo sapiens); experiment: Irreversible inhibition of human leukocyte elastase at 50 nM using MeO-Suc-Ala-Ala-Pro-Val-pNA as substrate incubated for 30 mins followed by substrate addition
[22] = target: T2, Neutrophil elastase (Homo sapiens); experiment: Binding affinity to human leukocyte elastase at 2.5 uM incubated for 20 mins post HEK cell lysate addition by Coomassie brilliant blue G-250 staining based assay; procedure, shortened: as §3

Structure (SMILES) | Ratio [2] [M⁻¹ s⁻¹] | inhibition [3] [%] | inhibition [4] | inhibition (Bos taurus [5]) [%] | inhibition [6] [%] | inhibition [7] [%] | inhibition [8] [%] | inhibition (Bos taurus [9]) [%] | Ratio [10] [M⁻¹ s⁻¹] | also measured
CSc1ccc(OP(=O)(Oc2ccc(SC)cc2)[C@H](NC(=O)[C@@H]2CCCN2C(=O)[C@@H](NC(=O)OC(C)(C)C)C(C)C)C(C)C)cc1 | 1000 | > 90 | Tde | > 90 | > 90 | > 90 | > 90 | > 90 |  | inhibition [1]: > 90%
CSc1ccc(OP(=O)(Oc2ccc(SC)cc2)[C@@H](NC(=O)[C@@H]2CCCN2C(=O)[C@@H](NC(=O)OC(C)(C)C)C(C)C)C(C)C)cc1 | 399000 | > 90 | Tde | > 90 | > 90 | > 90 | > 90 | > 90 | 7990 | inhibition [11]: Active
CC(C)(C)C(=O)Oc1ccc(S(=O)(=O)Nc2ccccc2C(=O)NCC(=O)O)cc1 |  |  |  |  |  |  |  |  |  | inhibition [2]: Dose-dependent effect
CSc1ccc(OP(=O)(Oc2ccc(SC)cc2)[C@@H](NC(=O)[C@@H]2CCCN2C(=O)[C@@H](NC(=O)Cn2cc(-c3ccc(C4=C5C(C)=CC(C)=[N+]5[B-](F)(F)n5c(C)cc(C)c54)cc3)nn2)C(C)C)C(C)C)cc1 | 88400 | > 90 |  | > 90 | > 90 | > 90 | > 90 |  | 1440 | Activity [12]: Active; Activity [13]: Active; inhibition [14]: inactive; Activity [15]: Active; Ratio (Bos taurus [16]): 565 M⁻¹ s⁻¹; Activity [17]: Active; Activity [18]: Active; Activity [19]: Active; inhibition [20]: inactive; inhibition [21]: Active; Activity [22]: Active
